Results of several laboratories.
Protocols differ between the studies behind these lines.
Target: Receptor-interacting serine/threonine-protein kinase 2 (RIPK2, Homo sapiens, UniProt O43353)

`CN(C)c1nccc(-c2cnn3ncccc23)n1` gave a remaining binding of 100% (binding; 1 µM).
The remaining binding of `C[C@@H]1CN(c2cc(-c3nn(C)c4ccc(OC5(C)CC5)cc34)ncn2)C[C@H](C)O1` is reported as 100% (cell-free assay; competition with immobilised ligand; 1 µM).
`Nc1ncc2c(n1)-c1c([nH]c3ccc(C#CC4CC4)cc13)CCCC2` gave a remaining binding of 100% (binding; competition with immobilised ligand; 1 µM).
With `c1cnn2ncc(-c3ccnc(N4CCC45COC5)n3)c2c1` the remaining binding was 78% (binding; 1 µM).
`O=C1NC(c2ccccn2)Sc2ccccc21` (stereo not shown) gave a remaining binding of 100% (cell-free assay; competition with immobilised ligand; 1 µM).
The remaining binding of `O=C(c1ccc(Nc2ncc(Cl)c(-c3ccc(Cl)s3)n2)cc1)N1CCC(N2CCCC2)CC1` is reported as 89% (binding; competition with immobilised ligand; 1 µM).
`CNC(=O)[C@@H]1CC[C@@H](n2c(-c3ccc4cnccc4c3)nc3ccc(C(=O)NCc4cccc(C(N)=O)c4)cc32)C1` has a remaining binding of 100% (binding; competition with immobilised ligand; 1 µM).
`O=C(NCCCN1CCOCC1)c1ccc(Nc2nccc(-c3cc4ccccc4s3)n2)cc1` gave a remaining binding of 80% (binding; competition with immobilised ligand; 1 µM).
For `c1cncc(-c2cccc(Nc3nccc(NC4CCCCC4)n3)c2)c1`, the remaining binding was 39% (binding; competition with immobilised ligand; 10 µM).
For `COc1ccnn2ncc(-c3ccnc(N(C)C)n3)c12`, the remaining binding was 100% (binding; 1 µM).
With `Cc1cnc(Nc2ccc(C(=O)N3CCC(N4CCCC4)CC3)cc2)nc1-c1cc2ccccc2s1` the remaining binding was 81% (binding; competition with immobilised ligand; 1 µM).
`O=C(NCC1CCOCC1)c1n[nH]cc1NC(=O)c1c(F)cccc1F` has a remaining binding of 100% (binding; competition with immobilised ligand; 1 µM).
For `C[C@H]1CCN(c2nccc(-c3cnn4ncccc34)n2)C1`, the remaining binding was 95% (binding; 1 µM).
For `CN(C)C(=O)Cn1cc(-c2nc(C3(c4ccc(-c5cnc(N)nc5)cc4)CC3)no2)cn1`, the remaining binding was 100% (cell-free assay; competition with immobilised ligand; 1 µM).
For `CN(c1nccc(-c2cnn3ncccc23)n1)C1CC1`, the remaining binding was 87% (binding; 1 µM).
`CC(=O)C1=C(C)N(c2cccc(C(F)(F)F)c2)C(=O)N[C@@H]1c1ccc(C#N)nc1` gave a remaining binding of 98.7% (cell-free assay; competition with immobilised ligand; 1 µM).
The remaining binding of `COc1cnc(Nc2cccc(S(N)(=O)=O)c2)nc1N1CCN(c2ccccc2)CC1` is reported as 100% (binding; competition with immobilised ligand; 1 µM).
`O=C(NC[C@@H]1[C@H]2CN(C(=O)OCc3cc(C(F)(F)F)cc(C(F)(F)F)c3)C[C@@H]12)c1ccc2[nH]nnc2c1` has a remaining binding of 64% (cell-free assay; competition with immobilised ligand; 1 µM).
`N[C@H]1CCN(c2nccc(-c3cnn4ncccc34)n2)C1` gave a remaining binding of 100% (binding; 1 µM).
`CO[C@H]1CC[C@H](CNc2ccc(S(=O)(=O)NC(=O)c3ccc(N4CCN(CC5=C(c6ccc(Cl)cc6)CC(C)(C)CC5)CC4)cc3Oc3cnc4[nH]ccc4c3)cc2[N+](=O)[O-])CC1` gave a remaining binding of 85% (cell-free assay; competition with immobilised ligand; 1 µM).
The remaining binding of `CC1CCCN1c1nccc(-c2cnn3ncccc23)n1` (stereo not shown) is reported as 89% (binding; 1 µM).
`CCN1CCN(Cc2ccc(C(=O)Nc3ccc(C)c(Oc4ccc5c(c4)CC(=O)N5)c3)cc2C(F)(F)F)CC1` has a remaining binding of 100% (binding; competition with immobilised ligand; 1 µM).
